# Bioassay records: PubChem, several laboratories
# A selection: hits, their analogues and other compounds. The true share with any hit is near 2.1%.
# Runt-SMMHC FRET: inhibitors of RUNX1 Runt–CBFb-SMMHC binding, primary screen, biochemical, FRET, Cerulean-Runt, Venus-CBFb-SMMHC, uHTS; Runt-related transcription factor 1 (Homo sapiens) + Core-binding factor subunit beta …; Cerulean-Runt/Venus-CBFb-SMMHC FRET ratio 530/480, 1 h; inhibition, % at 20 µM; actives 0.74% (n = 220,000); AID 1434, 2008;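 active = mean inhibition across duplicate retests at 20 µM reaching about 50%, limit read from the data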;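 also: 0% = DMSO wells and 100% = wells with excess untagged CBFb-SMMHC; inhibitors lower the FRET ratio by blocking Runt binding to CBFb-SMMHC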
# L929 necroptosis: inhibitors of zVAD-triggered necroptosis, primary screen, L929 cells | actives 0.38% (n = 220,000) | viability rescue, % at 10 µM | L929 zVAD necroptosis rescue, ATP luminescence, 24 h; with zVAD 60 µM | AID 1377, 2008;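 active = activation, scaled between plate controls, above about 75%, limit read from the data; inactive = activation under that limit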;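 also: 0% = zVAD with DMSO and 100% = DMSO alone without zVAD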
# RanGTP-Imp inh: inhibitors of RanGTP-importin-beta interaction, primary screen, biochemical, FRET, CFP-Ran, YFP-importin-beta, homogeneous; inhibition, % (concentration not given with the values); Ran GTPase (GTP-bound) - importin-beta complex; AID 2216, 2009; cell-free CFP-Ran/YFP-importin-beta FRET ratio; actives 1.1% (n = 300,000);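 active = more than half of the replicate wells show a fall in the fluorescence ratio signal beyond about 16%, limit read from the data, passing the limit was not always enough; inconclusive = exactly half of the replicate wells pass the set limit; inactive = fewer than half of replicates pass the limit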;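 also: 0% = DMSO wells and 100% = Ran loaded with GDP instead of GTP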
# Hck Nef HTS: inhibitors of Nef-activated human Hck kinase, primary screen, biochemical, Z-Lyte FRET, 384-well, Hck-YEEI. Tyrosine-protein kinase HCK (Homo sapiens), P08631. Recombinant Hck-YEEI plus Nef, Z-Lyte FRET kinase assay. inhibition, % at 20 µM. actives 0.68% (n = 220,000);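 active = Hck-Nef kinase inhibition above about 50%, limit read from the data; inactive = inhibition below that limit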;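 also: 0% = DMSO with Hck plus Nef and 100% = Hck alone without Nef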
# Target sequence (P08631 whole entry, looked up): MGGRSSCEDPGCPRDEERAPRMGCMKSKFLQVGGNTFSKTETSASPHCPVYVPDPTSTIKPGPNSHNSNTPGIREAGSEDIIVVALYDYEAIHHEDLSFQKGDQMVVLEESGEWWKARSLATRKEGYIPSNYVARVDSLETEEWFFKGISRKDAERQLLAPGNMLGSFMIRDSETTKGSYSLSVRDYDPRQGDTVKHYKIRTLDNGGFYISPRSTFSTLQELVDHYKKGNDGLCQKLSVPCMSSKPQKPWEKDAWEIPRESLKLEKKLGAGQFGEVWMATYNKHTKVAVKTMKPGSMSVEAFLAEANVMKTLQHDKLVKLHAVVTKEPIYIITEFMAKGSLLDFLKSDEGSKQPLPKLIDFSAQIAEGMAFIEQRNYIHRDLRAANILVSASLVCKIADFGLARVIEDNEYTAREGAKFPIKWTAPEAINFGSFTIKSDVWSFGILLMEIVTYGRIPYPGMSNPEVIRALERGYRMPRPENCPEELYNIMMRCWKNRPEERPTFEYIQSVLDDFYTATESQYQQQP
# TNF necrop inh: inhibitors of TNF-alpha triggered necroptosis, primary screen, cell-based, Jurkat FADD-/-, single concentration; Jurkat FADD-/- TNF necroptosis rescue, ATP luminescence, 24 h; 0 = TNF only, 100 = no-TNF cells; activation (protection from cell death), % at 10 µM; actives 0.068% (n = 220,000);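 active = activation, meaning protection from cell death, of at least 50% relative to plate controls; inactive = activation below 50%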;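 also: necroptosis triggered by 40 ng/mL TNF-alpha added together with compound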
# Runt-CBFb FRET: inhibitors of RUNX1 Runt–CBFb binding, primary screen, biochemical, FRET, Cerulean-Runt, Venus-CBFb, uHTS | Cerulean-Runt/Venus-CBFb FRET ratio 530/480, 1 h | Runt-related transcription factor 1 (Homo sapiens) + Core-binding factor subunit beta … | inhibition, % at 20 µM | actives 0.46% (n = 220,000) | AID 1496, 2009;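 active = inhibition over about 50% at 20 µM in the single-dose screen, limit read from the data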;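 also: 0% = DMSO wells and 100% = excess unlabeled CBFb competitor control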
#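 Assay system: Cerulean-tagged RUNX1 Runt domain (FRET donor) fusion protein / Amount: 100 nM each of Venus-CBFb and Cerulean-Runt domain / Medium: Tris buffer pH 7.5 with salts and BSA / Also added: Venus-CBFb 100 nM / Schedule: 1 h complex formation plus 1 h compound treatment, room temperature / Signal: FRET fluorescence / Read-out: loss of energy transfer signal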
# zVAD necrop conf: inhibitors of zVAD-triggered necroptosis in L929, confirmation, L929 cells, duplicate runs | actives 16% (n = 760) | AID 463117, 2010 | L929 zVAD-induced necroptosis rescue, ATP luminescence, 24 h | activation (protection from necroptosis), % at 10 µM | shares compounds with L929 necroptosis;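 active = mean protection from necroptosis of at least 50% over duplicate tests; inactive = mean protection below 50%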;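 also: 0% = cells with zVAD alone and 100% = vehicle cells without zVAD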
# RUNX1 CBFb TR: inhibitors of RUNX1 Runt–CBFb binding, biochemical, TR-FRET; TR-FRET RUNX1 Runt domain-CBFb binding; actives 20% (n = 480); inhibition, % at 20 µM; AID 1502, 2009; shares compounds with Runt-CBFb FRET; in the data active = inhibition above about 40%
# YIC FRET counter: YIC intramolecular FRET probe signal interference, dose response, counter-screen for RanGTP-importin-beta inhibitor project, biochemical, fluorescence FRET; actives 40% (n = 1,000); IC50, µM; Purified YIC probe, intramolecular FRET ratio YFP/CFP; shares compounds with RanGTP-Imp inh;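 active = fitted half-maximal inhibitory concentration no more than tenfold above the top dose tested; inconclusive = flat fit with 30 to 70% activity, or poor fit; inactive = half-maximal concentration beyond tenfold above the top dose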
# * hit, by the source's call; ? = inconclusive; · = no result given.
SMILES,Runt-SMMHC FRET,L929 necroptosis,RanGTP-Imp inh,Hck Nef HTS,TNF necrop inh,Runt-CBFb FRET,YIC FRET counter,others
O=C(C1CCC(=O)N1Cc1ccccc1Cl)N1CCC2(CC1)OCCO2 (configuration not stated),1.1,0.3,2.1,-1.1,0.5,1.5,·,
CC(C)OC(=O)c1c(N)n(CC2CCCO2)c2nc3ccccc3nc12 (configuration not stated),92.0*,0.1,23.6*,30.7,-3.4,71.8*,19.9*,
CC[n+]1c(/C=C/N(C)c2ccccc2)sc2ccc(Cl)cc21,42.7,0.3,?,0.9,-13.1,55.3*,·,RUNX1 CBFb TR=8.7
O=c1[nH]c(=O)n(Cc2ccccc2Cl)c(O)c1/C=C1/C=CC=N1,-67.5,0.0,1.8,24.3,-10.9,-22.5,·,
CC(=O)OC[C@]12CCC(C)=C[C@H]1O[C@@H]1[C@H](O)[C@@H](OC(C)=O)[C@@]2(C)[C@]12CO2,-1.4,95.5*,·,35.6,-24.0,-0.6,·,zVAD necrop conf=81.7*
CCCCc1cc(=O)oc2cc(OCC(=O)N3C[C@H]4C[C@@H](C3)c3cccc(=O)n3C4)c(Cl)cc12,·,·,1.2,·,·,·,·,
COc1cc2c(cc1OC)C13CCN4CC5=CCOC6CC(=O)N2C1C6C5CC43 (configuration not stated) (tested in a mixture with another compound),-2.1,0.3,-5.1,10.1,1.3,-0.9,·,
O=C(O)CSC(=S)N1CC2CC(C1)c1cccc(=O)n1C2 (configuration not stated),3.6,7.5,0.6,19.7,1.6,-0.9,·,
O=C(Nc1cccc(OC(=O)N2CCOCC2)c1)N1CCOCC1,0.2,0.2,-1.7,2.4,-1.1,1.1,·,
Cc1cccc(NC(=O)[C@@H](NC(=O)N2C[C@H]3C[C@@H](C2)c2cccc(=O)n2C3)C(C)C)c1,·,·,3.3,·,·,·,·,
CC(C)CCn1c(=O)c(C(=O)NCc2ccc3c(c2)OCO3)c(O)c2ccccc21,·,·,2.1,·,·,·,·,
CC(=O)N1CN2CN(C(C)=O)CC(C(=O)c3ccccc3)(C2)C1,2.0,1.5,20.7*,4.2,0.0,-0.8,>50,
COCCOC(=O)c1c(N)n(Cc2ccccc2)c2nc3ccccc3nc12,107.8*,0.7,18.6*,33.7,-1.1,50.7*,46.5*,RUNX1 CBFb TR=1.3
CC(C)n1c(O)c(C2c3cc(Cl)ccc3Oc3[nH]c(=O)n(C(C)C)c(=O)c32)c(=O)[nH]c1=O (configuration not stated),74.8*,61.1,21.7*,13.4,24.4,59.7*,>50,RUNX1 CBFb TR=31.6
CC(=O)c1c(O)n(-c2cccc(Cl)c2)c(=O)[nH]c1=O (tested in a mixture with another compound),-0.9,-0.1,3.4,9.0,1.5,1.7,·,
O=C(Nc1ccc(Cl)cc1)Nc1nccs1,-3.9,86.3*,1.5,-0.4,-4.3,·,·,zVAD necrop conf=7.3
CCN1/C(=C\C=C\C2=[N+](CC)c3ccccc3C2(C)C)C(C)(C)c2ccccc21,18.3,5.7,26.8*,3.4,-11.6,7.6,29.8*,
CCCCn1c(N)c(C(=O)OCCOC)c2nc3ccccc3nc21,106.8*,1.0,?,66.4*,1.1,61.8*,·,RUNX1 CBFb TR=27.1
CN1C(=O)/C(=C/c2cccn2-c2ccc3ccccc3c2)C(=O)NC1=S,10.8,-1.1,0.1,22.3,-14.3,22.6,·,
CCCCCn1c(=O)c(C(=O)Nc2ncccc2C)c(O)c2ccccc21,·,·,3.8,·,·,·,·,
C=CCN1CCc2cccc3c2[C@H]1Cc1ccc(O)c(O)c1-3,·,·,18.7*,·,·,·,>50,
CN1CCC(OC(=O)C2c3ccccc3Oc3ccccc32)CC1,-1.5,-1.0,3.1,-20.1,-0.2,-0.2,·,
Cc1cc(C=C(C#N)C#N)ccc1N1CCCC1,-63.0,14.8,31.1*,21.2,-1.1,-32.1,>26,
O=C(Nc1ccc(F)cc1F)c1cccnc1Oc1cccc(C(F)(F)F)c1,0.6,0.1,0.8,0.3,-0.8,-1.6,·,
CCC[N+]12CCC(CC1)C(=C(c1ccccc1)c1ccccc1)C2,-0.8,-0.1,-0.7,-0.7,1.9,52.4*,·,RUNX1 CBFb TR=-282.7
SMILES,Runt-SMMHC FRET,L929 necroptosis,RanGTP-Imp inh,Hck Nef HTS,TNF necrop inh,Runt-CBFb FRET,YIC FRET counter,others
O=c1cccc2n1CC1CNCC2C1 (configuration not stated),·,·,-0.5,·,·,·,·,
O=C(Nc1cccc(OC(=O)N2CCCCC2)c1)N1CCCCC1,-0.8,1.2,21.1*,1.7,-0.9,0.5,>50,
CC(=O)N1CN2CN(C(C)=O)CC(C(=O)c3ccc([N+](=O)[O-])cc3)(C2)C1,1.7,2.8,0.9,20.8,0.1,-1.9,·,
CCCCNC(=O)c1c(N)n(Cc2ccc3c(c2)OCO3)c2nc3ccccc3nc12,36.8,0.0,32.3*,13.5,-1.1,10.1,3.12*,
CN1CC2=CC(O)CC3Oc4c(O)ccc(c4[C@]23C)C1 (some centres not stated),·,·,25.5*,·,·,·,>50,
CN1C(=O)C(=Cc2ccc(OCC(=O)Nc3ccccc3)cc2)C(=O)N(C)C1=O,·,·,7.4,·,·,·,·,
c1ccc2c(N3CCNCC3)nsc2c1,2.1,-2.0,-2.6,20.2,4.5,-1.7,·,
O=C(/C=C/c1ccccc1)c1c(O)n(CCc2ccccc2)c(=O)[nH]c1=O,2.2,82.9*,4.3,2.3,-1.2,0.7,·,zVAD necrop conf=0.9
O=C1NC(=S)NC(=O)C1=Cc1cccn1-c1ccc(O)cc1,41.9,-3.2,3.8,48.1,-3.0,57.3*,·,RUNX1 CBFb TR=90.3*
Nc1c(C(=O)OC2CCCCC2)c2nc3ccccc3nc2n1CC1CCCO1 (configuration not stated),106.5*,0.8,23.1*,30.5,-9.3,54.3*,27.4*,RUNX1 CBFb TR=37.7
